KCNK9 block = KCNK9 potassium channel inhibitors, primary screen, HEK293 cells, thallium flux. FluxOR thallium flux fluorescence; stronger effect = lower value. B-score at 10 µM. 310,000 compounds, 1.2% hits;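 active means ratio B-score over 3 SD below the library mean, with starting fluorescence within 5 SD of its mean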;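 further: negative B-score means less thallium flux so channel inhibition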
Target sequence (Q9NPC2 whole entry, looked up): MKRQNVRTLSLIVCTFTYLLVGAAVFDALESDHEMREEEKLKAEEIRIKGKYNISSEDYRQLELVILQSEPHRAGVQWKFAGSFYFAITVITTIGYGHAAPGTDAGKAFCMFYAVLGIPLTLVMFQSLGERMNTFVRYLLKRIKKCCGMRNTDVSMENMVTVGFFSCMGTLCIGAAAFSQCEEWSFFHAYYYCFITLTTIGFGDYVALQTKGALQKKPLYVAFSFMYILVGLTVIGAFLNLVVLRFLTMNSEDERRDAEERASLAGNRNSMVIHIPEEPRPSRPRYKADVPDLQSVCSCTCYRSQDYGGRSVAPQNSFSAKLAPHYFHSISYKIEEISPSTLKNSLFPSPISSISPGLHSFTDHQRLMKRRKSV
KCNQ1 inh = inhibitors of human KCNQ1 channel, primary screen, cell-based, thallium flux, high-throughput; Potassium voltage-gated channel subfamily KQT member 1 (Homo sapiens), P51787; CHO-K1 KCNQ1, FluxOR thallium flux fluorescence; stronger effect = higher value; B-score at 10 µM; 310,000 compounds, 1.3% hits; AID 2642, 2010;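 active means compounds whose thallium flux B-score, printed positive for inhibition, exceeds three library SD while starting fluorescence stays within three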;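 further: channel opened by potassium depolarization with thallium stimulus after 20 min compound exposure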
hERG rescue = hERG rescue from dofetilide block, primary screen, cell-based, CHO-hERG, FluxOR thallium flux, dofetilide IC70; Voltage-gated inwardly rectifying potassium channel KCNH2 (Homo sapiens), Q12809; dofetilide IC70 present; activation (rescue from dofetilide block), less the hit threshold, % at 10 µM; 310,000 compounds, 0.51% hits; AID 1511, 2009;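 active means activation above the mean of controls blocked by dofetilide plus 5 SD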;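 further: thallium influx through hERG after potassium depolarization seen as dye fluorescence rise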
Kir21 block = inhibitors of mouse Kir2.1 inward-rectifier potassium channel; Inward rectifier potassium channel 2 (Mus musculus), P35561; HEK293-Kir2.1, FluxOR thallium flux fluorescence; stronger effect = lower value; B-score at 10 µM; 310,000 compounds, 0.85% hits; AID 1672, 2009;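 active means fluorescence ratio B-score at or below minus 3 SD of library scores, with starting-brightness B-score within 2 SD, cut at about -4.2 in these data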;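 further: channel flux triggered by added potassium and thallium sulfate stimulus; B-score of peak minus minimum fluorescence over baseline after thallium stimulus; more negative B-score means stronger Kir2.1 block with less thallium influx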
KCNK3 block = human KCNK3 channel inhibitors, primary screen, CHO cells, FluxOR thallium flux, B-score. Potassium channel subfamily K member 3 (Homo sapiens), O14649. FluxOR fluorescence; stronger effect = lower value. B-score at 10 µM. 340,000 compounds, 0.84% hits. AID 602410, 2012;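 active means B-score under library mean minus 4 SD, starting fluorescence ratio at most library mean plus 5 SD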;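 further: more negative B-score means stronger inhibition of thallium flux through KCNK3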
KCNQ1 pot = potentiators or activators of KCNQ1 channel, primary screen, cell-based, thallium flux, high-throughput; Potassium voltage-gated channel subfamily KQT member 1 (Homo sapiens), P51787; CHO-K1 KCNQ1, thallium flux FluxOR fluorescence; stronger effect = higher value; B-score at 10 µM; 310,000 compounds, 0.35% hits; AID 2648, 2010;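 active means fluorescence ratio B-score, a plate-corrected score, at least three library SD, with initial intensity B-score within 5 SD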
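System: CHO-K1 cells stably expressing KCNQ1 / Medium: assay buffer for compound exposure, DMSO matched across wells / Reagent: thallium- and potassium-containing depolarizing buffer / Compound: one concentration, matched DMSO / Incubation: 20 min compound pretreatment at room temperature / Measured by: kinetic FluxOR fluorescence, 10 s baseline plus 110 s post-stimulus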
* hit, by the source's call; i = inactive; nt = not tested or not shown. Compounds with a hit are over-represented: about 3.8% of the library has one in this group of screens.

SMILES	KCNK9 block	KCNQ1 inh	hERG rescue	Kir21 block	KCNK3 block	KCNQ1 pot
CC1([N+](=O)[O-])COP(=O)(Nc2cccc(Br)c2)OC1 (configuration not stated)	nt	nt	nt	nt	i	nt
NC(=O)c1ccc(N)nc1	nt	nt	nt	nt	i	nt
Cc1ccc(C(=O)N[C@@H](C)CN2C3=NC[C@@H](Cc4ccccc4)N3C[C@H]2Cc2ccc(O)cc2)cc1Br	i	i	-21	-5.7*	nt	i
COC(=O)C1=C(c2ccccc2)C[C@@H]2CC[C@H]1N2C(=O)NCc1cccc2ccccc12	i	i	-14	-0.46	i	i
COc1ccc(N2C(=O)NC(=O)C(CCc3ccncc3)(CCc3ccncc3)C2=O)cc1	i	i	4.6*	0.63	i	i
Cc1ccc(-c2cc(-c3ccc(C)cc3)[n+](C)o2)cc1	i	i	-24	2.3	i	i
CCC(=NCc1cc(OC)cc(OC)c1)c1c(O)[nH]c(=O)[nH]c1=O	i	i	-11	-0.31	i	i
O=S(=O)(c1ccccc1)N1CCCCC1c1cccnc1 (configuration not stated)	i	i	8.4*	-2.5	i	i
O=C(c1ccc(N2CC3CC(C2)c2cccc(=O)n2C3)c([N+](=O)[O-])c1)N1CCCCC1 (configuration not stated)	i	i	0	0.16	i	i
CC(NCC#Cc1ccccc1)C(O)c1ccccc1 (configuration not stated)	i	i	-14	-0.85	i	i
Oc1ccc(C2NCc3ccccc3-n3cccc32)cc1Cl (configuration not stated)	i	i	-12	-8.9*	i	i
COc1cccc(OP(=O)(Nc2ccccc2)Oc2cccc(OC)c2)c1	i	i	-5	-1.2	-9.1*	i
CC(C)(C)C(=O)O[C@H]1CC[C@@]2(C)C(=CC(=O)C3C2CC[C@]2(C)C(=O)CCC32)C1 (some centres not stated)	nt	nt	nt	nt	i	nt
CCOc1cc(CNCCc2c[nH]c3ccccc23)cc(Cl)c1OC	i	i	-18	-5.6*	i	i
Cc1cccc(C#N)c1	nt	nt	nt	nt	i	nt
CCOC(=O)c1cnc(SCc2ccc(Cl)c(Cl)c2)nc1N1CC1	nt	nt	nt	nt	i	nt
CC1CC(C)CN(C(=O)COC(=O)c2cn(C)c3ccccc23)C1 (configuration not stated)	nt	nt	nt	nt	i	nt
CN1CC(C(=O)c2cccc(C(F)(F)F)c2)C(c2ccc(Cl)cc2)C1 (configuration not stated)	i	i	-12	-6.8*	i	i
Cc1ccc(S(=O)(=O)NC(Cc2cnc[nH]2)C(=O)O)cc1 (configuration not stated)	i	i	10*	0.4	i	i
Cc1ccc(OP(=O)(Nc2cccc(C)c2)Oc2ccc(C)cc2)cc1	i	6*	-3	0.21	i	i
CCn1c(C)c(C(=O)Nc2ccc(OC)cc2)c2cc(OC)ccc21	i	i	-3	-0.27	i	i
CN(C)S(=O)(=O)c1cc(NC(=O)COC(=O)Cc2ccccc2)ccc1Cl	i	6*	-5	0.53	i	i
CCOc1cc(C=C2C(=O)NC(=O)NC2=O)ccc1OS(=O)(=O)c1ccccc1	i	i	-10	-5.5*	i	i
C=CCn1c(O)c(/C(C)=N/N2CCN(C)CC2)c(=O)[nH]c1=O	i	i	-2	1.4	i	i
COc1ccc(NC(c2ccccc2)P(=O)(Oc2ccccc2)Oc2ccccc2)cc1 (configuration not stated)	-6.6*	i	-4	-0.96	i	i
SMILES	KCNK9 block	KCNQ1 inh	hERG rescue	Kir21 block	KCNK3 block	KCNQ1 pot
CC(C)(C)n1c(O)c(C=Nc2ccc3c(c2)CCC3)c(=O)[nH]c1=O	i	i	-10	-0.44	i	i
COc1ccccc1CN1CCCC(C(=O)c2ccccc2OC)C1 (configuration not stated)	i	i	-5	-0.91	i	i
CN1c2ccc([N+](=O)[O-])cc2CC2(C(=O)NC(=O)N(c3ccc(Br)cc3)C2=O)C1c1ccccc1 (configuration not stated)	i	6*	-5	2.1	i	i
CCC/C=N/O	nt	nt	nt	nt	i	nt
ClCCN1CCN(c2ccnc3cc(Cl)ccc23)CC1	i	i	-10	-0.27	i	i
Cc1cccc(OP(=O)(Nc2ccc(F)cc2)Oc2cccc(C)c2)c1	i	8*	-30	1.7	i	i
COc1ccc(NP(=O)(Oc2ccc(Cl)cc2)Oc2ccc(Cl)cc2)cc1OC	-7.1*	i	-11	0.75	i	i
COC(=O)C1=C(c2cccc(OC)c2OC)C[C@@H]2CC[C@H]1N2C(=O)N1CCCCC1	i	i	-5	2	i	i
CC(C)(C)c1ccc(CSc2cnn(C(C)(C)C)c(=O)c2Cl)cc1	i	11*	-15	2	i	i
COC(=O)C1=C(c2ccc(F)cc2F)C[C@@H]2CC[C@H]1N2C(=O)NCCOc1ccccc1	nt	nt	nt	nt	i	nt
CCC(C(=O)N1CCC2(CC1)OCCO2)c1ccccc1 (configuration not stated)	i	i	-7	-0.49	i	i
Oc1ccc(CC2(N3CCCC3)CCCCC2)cc1	i	i	7.7*	0	i	i
O=[N+]([O-])c1ccc2c(c1)C(c1ccccc1)=NCCN2	i	i	-3	0.45	i	i
O=C(c1cccs1)c1cn(Cc2ccccc2Cl)c2ccccc12	i	i	-16	-0.29	i	i
O=P(Nc1cccnc1)(Oc1ccccc1Cl)Oc1ccccc1Cl	i	i	-18	-4.8*	i	i
CCOc1ccccc1-n1c(O)c(C=NCCCN(CC)CC)c(=O)[nH]c1=O	i	i	-6	0.13	i	i
C1CCC2S[C@H]3CCCCC3NC2C1 (some centres not stated)	i	i	5.3*	0.29	i	i
C#CC1(O)CCC2C3CCC4=C/C(=N/OCC(=O)NCC(=O)NC(C(=O)O)C(C)C)CC[C@]4(C)C3CC[C@@]21C (some centres not stated)	i	i	-10	-1.2	i	i
